According to ChEMBL document CHEMBL2311307, “Polymethoxyflavones as agents that prevent formation of cataract: nobiletin congeners show potent growth inhibitory effects in human lens epithelial cells” (Bioorg Med Chem Lett, 2013):
Active and inactive are the calls of the source. The calls are words filed in the database; no cut-off is given here.

What was measured:
[1] = […] human SRA 01/04 cells assessed as inhibition of PMA-induced proMMP9 expression after 24 hrs by gelatin zymographic analysis; format: functional, cell-based
[2] = Growth inhibition of human SRA 01/04 cells at 32 uM after 4 days by Alamar blue assay; format: functional; conditions: 96 h, read-out: GI
In short: (§1)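 SRA01/04 human lens epithelial cells grown in DMEM with 20% heat-inactivated FBS plus penicillin/streptomycin/neomycin, 37 °C, 5% CO₂. Seeded at 3 × 10³ cells/well and treated in DMEM with varied flavonoid concentrations for up to 4 days. Alamar Blue added for the final 2 h, fluorescence read at ex 530/em 590 nm. Inhibition taken from the day 4 minus day 0 fluorescence change, treated versus control. n = 4, mean ± SD.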

Homo sapiens [3] = organism: Homo sapiens; assay: Growth inhibition of human SRA 01/04 cells assessed as reduction in PCNA expression at 64 uM after 4 days by Western blot analysis; format: functional
In short: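 SRA01/04 cells plated at 2 × 10⁵ cells/dish, then harvested and lysed in RIPA buffer (pH 7.5 Tris–HCl, with orthovanadate, PMSF and protease inhibitors). 7 µg protein run on 12.5% SDS-PAGE and transferred to PVDF. Probed overnight at 4 °C with mouse anti-PCNA or anti-β-actin, then alkaline phosphatase secondary for 1 h at room temperature. Bands developed with BCIP/NBT.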

[4] = Growth inhibition of human SRA 01/04 cells at 64 uM after 4 days by Alamar blue assay; format: functional; conditions: 96 h, read-out: GI; in short: as §1
Homo sapiens [5] = organism: Homo sapiens; assay: Growth inhibition of human SRA 01/04 cells after 4 days by Alamar blue assay; format: functional; in short: as §1

| SMILES | inhibition of growth at 32 µM [2] [%] | other results |
| --- | --- | --- |
| COc1cccc(OC)c1-c1cc(=O)c2c(OC)c(OC)c(OC)c(OC)c2o1 | 75.9 | IC50 [1]: > 64 µM |
| COc1c(OC)c(O)c2c(=O)cc(-c3ccccc3O)oc2c1OC | 30.7 | IC50 [1]: > 64 µM |
| COc1cc(-c2cc(=O)c3c(O)c(OC)c(OC)c(OC)c3o2)ccc1O | 64.1 |  |
| COc1c(OC)c(OC)c2c(=O)cc(-c3ccc(O)cc3)oc2c1OC | 32 |  |
| COc1cc(OC)cc(-c2cc(=O)c3c(OC)c(OC)c(OC)c(OC)c3o2)c1 | 59.9 |  |
| COc1c(OC)c(OC)c2c(=O)cc(-c3c(O)cccc3O)oc2c1OC | 5.1 | IC50 [1]: 55 µM |
| COc1c(OC)c(OC)c2c(=O)cc(-c3cc(O)cc(O)c3)oc2c1OC | 11.5 |  |
| COc1c(OC)c(OC)c2c(=O)cc(-c3cccc(O)c3)oc2c1OC | 18.3 |  |
| COc1cccc(-c2cc(=O)c3c(OC)c(OC)c(OC)c(OC)c3o2)c1 | 42 |  |
| COc1ccccc1-c1cc(=O)c2c(OC)c(OC)c(OC)c(OC)c2o1 | 23.3 |  |
| COc1cc(-c2cc(=O)c3c(OC)c(OC)c(OC)c(OC)c3o2)ccc1O | 30.7 |  |
| COc1c(OC)c(OC)c2c(=O)cc(-c3ccccc3O)oc2c1OC | 4.2 |  |
| COc1ccc(-c2cc(=O)c3c(OC)c(OC)c(OC)c(OC)c3o2)cc1 [TANGERETIN] | 75.9 |  |
| COc1ccc(-c2cc(=O)c3c(OC)c(OC)c(OC)c(OC)c3o2)cc1OC [NOBILETIN] | 47.4 | growth inhibition (GI) (Homo sapiens [3]): Active; inhibition of growth at 64 µM [4]: 80%; growth inhibition (GI) (Homo sapiens [5]): Dose-dependent effect |
| COc1c(OC)c(OC)c2c(=O)cc(-c3ccc(O)c(O)c3)oc2c1OC | 26.5 |  |
| COc1c(OC)c(O)c2c(=O)cc(-c3ccc(O)cc3)oc2c1OC [XANTHOMICROL] | 42.3 |  |
| COc1ccc(-c2cc(=O)c3c(O)c(OC)c(OC)c(OC)c3o2)cc1OC [5-DEMETHYLNOBILETIN] | 17.2 |  |
